From publication PMC9111184 (Current Research in Pharmacology and Drug Discovery, 2022) come the findings set out here.

By Papp is commonly meant a coefficient for how fast a substance crosses the barrier. The term IC50 denotes the concentration at which inhibition is half-maximal. Read a low IC50 as greater potency in that assay.

One data set relates to Caco-2 cell monolayers. It counts as cell-based, Human. The note with it: relative to cholesterol alone, 24 h. The essentials:
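Caco-2 seeded at 2–4 x 10^4 cells/cm2 on transwell inserts (0.4 μm pore) and grown 16 days into monolayers. TEER was read before and after; monolayers above […] were accepted. Test compound was added apically in DMEM together with 5 mM cholesterol, with plain DMEM basolateral. After 24 h at 37 °C, 5% CO2, both sides were sampled for RP-HPLC-DAD. Cholesterol permeation % = amount transported/initial apical amount.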

A short description of a further data set: Permeability. It counts as in vitro ADME. The note with it: human, Caco-2. In outline: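 Monolayers were Caco-2 grown 16 days on 0.4 μm-pore transwell inserts after seeding at 2–4 x 10^4 cells/cm2, with TEER above 250 Ω/cm2 checked before and after. Test compound in DMEM containing 5 mM cholesterol went apically and DMEM basolaterally for 24 h, 37 °C, 5% CO2. Both compartments were quantified by RP-HPLC-DAD. Papp = (dQ/dt)/(A × C0), using basolateral appearance rate, membrane area and initial concentration.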
(Passage across Caco-2 layers is used to estimate intestinal permeability.)

A further data set deals with Caco-2 cells. Nature of the data set: FTIR analysis of treated cells. It counts as cell-based, Human. The note with it: phenolic compounds 1 mM, 24 h. The essentials: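 Cell suspension at ~1.2 × 10^6 cells/mL was seeded onto CaF2 windows and left overnight. Cells were then exposed 24 h to phenolic test compounds at 1 mM or another test compound at 100 μM; untreated cells served as control. FTIR spectra covered 900–3000 cm−1 at 4 cm−1 resolution, averaging 128 scans, and were normalized to Amide II. Spectra were Savitsky-Golay smoothed (eight points) and second-derivative processed; 4 replicates.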

Data set [1] in a line: MTT cytotoxicity on Caco-2 cell line. It counts as cell-based. The note with it: human, Caco-2 cells. The essentials: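 MTT viability test: 2 × 10^4 cells per well, pre-incubated 48 h at 37 °C, 5% CO2. Test compound in FBS-free DMEM was added at 0.025–1 mg/mL (phenolic acids) or 0.1–1 mM (other compound) for 24 h, then MTT reagent. Absorbance was read at 595 nm minus 630 nm, and viability expressed as % of untreated control; eight replicates per concentration.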

As to `O=C(/C=C/c1ccc(O)c(O)c1)O[C@@H]1C[C@](O)(C(=O)O)C[C@@H](O)[C@H]1O` [ChA, chlorogenic acid], the “Decrease in cholesterol permeability” value in the data set with Caco-2 cell monolayers is listed as 80.29%. Also, the Papp at 24 h in “Permeability” came to 1.38 ×10⁻⁶ cm/s. For the same compound, the “Change of band at 1081 cm−1 relative to control” value in the data set with Caco-2 cells was “increase”. Besides, the “Change of bands at 965, 1081 and 1240 cm−1 (DNA bands) relative to control” value (from here on “Change … (DNA bands) relative to control”) with Caco-2 cells (Ezetimibe 100 μM) is on record as “decrease”.
`O=C1[C@H](CC[C@H](O)c2ccc(F)cc2)[C@@H](c2ccc(O)cc2)N1c1ccc(F)cc1` [EZ, ezetimibe, reference compound]: in the data set with Caco-2 cell monolayers, the “Decrease in cholesterol permeability” value is on record as 96.60%. Further, the Papp at 24 h in the data set “Permeability” worked out at 2.94 ×10⁻⁶ cm/s. The same compound came in with an IC50 at 24 h in data set [1] of 228 µM.
For `O=C(/C=C/c1ccc(O)c(O)c1)O[C@H](Cc1ccc(O)c(O)c1)C(=O)O` [RA, rosmarinic acid], the “Decrease in cholesterol permeability” value with Caco-2 cell monolayers came out at 85.65%. The compound also registered a Papp at 24 h in the data set “Permeability” of 1.68 ×10⁻⁶ cm/s. Further, in the data set on Caco-2 cells (Ezetimibe 100 μM), the “Change … (DNA bands) relative to control” value was “decrease”; the “Change of random coil structures at 1650 cm−1 vs untreated cells” value is given as “increase”; the “Change of β-sheets band area at ∼1637 and 1683 cm−1 vs untreated cells” value is “increase”.
For `O=C(O)/C=C/c1cccc(O)c1` [m-CA, m-coumaric acid], in the data set with Caco-2 cell monolayers, the “Decrease in cholesterol permeability” value is listed as 77.70%. Also, in the data set with Caco-2 cells (Ezetimibe 100 μM), the “Change … (DNA bands) relative to control” value is given as “decrease”; the “Change of β-sheets band area at ∼1637 and 1683 cm−1 vs untreated cells” value is “didn't show any changes”.
